“Also recorded” adds a separate entry of the source. Where two headings read alike, the source gives them in different places.

The subject of one data set is extracellular Aβ40. The data set is described as follows: Extracellular Aβ40 ELISA capture assay in N2a-AβPP695 cell supernatants. In kind it is cell-based. Particulars: for effect on extracellular Aβ40 level/production: N2a-AβPP695, compound alone, various concentrations; for effect on extracellular Aβ40 in Aftin-5 treated cells: N2a-AβPP695, compound together with 100 μM Aftin-5, 18 h; for IC50: read-out: IC50 Aβ40, N2a-AβPP695, GSI added 1 h before 100 μM Aftin-5, 18 h.

For another data set, the system named is extracellular Aβ38. The data set is described as follows: Extracellular Aβ38 ELISA capture assay in N2a-AβPP695 cell supernatants. The class given is cell-based. Particulars: for effect on extracellular Aβ38 level: N2a-AβPP695, compound alone, various concentrations; for IC50: read-out: IC50 Aβ38, N2a-AβPP695, GSI added 1 h before 100 μM Aftin-5, 18 h. Background: An ELISA detects its analyte on a solid surface through an enzyme-linked reagent.

The subject of another data set is extracellular Aβ42. The data set is described as follows: Extracellular Aβ42 ELISA capture assay in N2a-AβPP695 cell supernatants. The class given is cell-based. To be noted: for effect on extracellular Aβ42 level/production: N2a-AβPP695, compound alone, various concentrations; for effect on Aftin-5 induced extracellular Aβ42 production: N2a-AβPP695, compound together with 100 μM Aftin-5, 18 h.

For data set [1], the system named is mitochondria isolated from N2a-AβPP695 cells. The data set is described as follows: Electron microscopy, ultrastructure of isolated mitochondria. To be noted: 100 μM Aftin-5; 50 μM Calcium; 50 μM Calcium + CsA.
Data set [2] concerns N2a-AβPP695 cells. Briefly: Autophagy assessment, counting of LC3 foci by immunofluorescence. In kind it is cell-based. The method, boiled down:
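Cells grown on glass coverslips, fixed in 4% paraformaldehyde, permeabilised with 50 μM digitonin, and stained with a monoclonal anti-LC3 antibody. Images taken with a 40× NA 0.85 objective. LC3 foci counted automatically by image analysis.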

The subject of data set [3] is intracellular Aβ38, Aβ40, and Aβ42. Briefly: Intracellular amyloids ELISA capture assay in N2a-AβPP695 cells. The class given is cell-based. An outline of the steps:
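2 × 10⁶ N2a-AβPP695 cells per T25 flask in 0.5% FBS medium overnight, then treated for 18 h. Cells washed, scraped into PBS with protease inhibitors, pelleted, lysed in 1% Nonidet P-40, sonicated, and spun at 14,000 rpm for 15 min at 4°C. Lysate supernatant assayed by 6E10-capture sandwich ELISA with biotinylated Aβ38, Aβ40 or Aβ42 antibodies. Values expressed as fold over untreated cells.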

Data set [4] has as its system N2a-AβPP695 cells. Briefly: Electron microscopy, ultrastructure of mitochondria within cells. The class given is cell-based.
For another data set, the system named is N2a-AβPP695. Briefly: Cell viability, MTS assay, N2a-AβPP695. The class given is cell-based. To be noted: for IC50: read-out: IC50, cell viability (MTS assay), N2a-AβPP695, viability assessed 24 h later.
The next data set has as its system HT22. Briefly: Cell viability, MTS assay, HT22. In kind it is cell-based. To be noted: read-out: IC50, cell viability (MTS assay); HT22, viability assessed 24 h later. The method, boiled down: (§1)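 Each line was exposed to increasing concentrations of test compound, and viability was read 24 h later by MTS. 20 μL MTS reagent per 100 μL medium, 3 h at 37°C, 5% CO₂. Absorbance read at 490 and 630 nm. IC50 derived from dose-response curves.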

Data set [5] concerns KinomeScan panel of 402/442 kinases. Briefly: KinomeScan panel. Particulars: 10 μM. In kind it is binding.
The subject of a further data set is SH-SY5Y. Briefly: Cell viability, MTS assay, SH-SY5Y. In kind it is cell-based. To be noted: read-out: IC50, cell viability (MTS assay), viability assessed 24 h later. For orientation: Formazan colour is commonly taken as a measure of viable cells.
Data set [6] concerns N2a-AβPP695 cells. Briefly: Mitochondrial parameters in cultured cells. The class given is cell-based.
The nature of another data set: Animal toxicity. In kind it is in vivo. To be noted: per os doses up to 150 mg/kg daily for 20 days; data not shown.
For the next data set, the system named is N2a. Briefly: Cell viability, MTS assay, N2a. In kind it is cell-based. To be noted: read-out: IC50, cell viability (MTS assay), viability assessed 24 h later. The method, boiled down: as §1
The test system of data set [7] is KinomeScan panel of 402/442 kinases. Particulars: 402 kinases; cited from earlier work.
[8] abbreviates: N2a-AβPP695, dose-response, 18 h.

Regarding `C[C@H](CS)C(=O)N1CCC[C@H]1C(=O)O` [captopril], the “effect on extracellular Aβ40 level/production” value in the data set on extracellular Aβ40 (18 h) is given as “no effects”. In the data set with extracellular Aβ38 (18 h), the “effect on extracellular Aβ38 level” value is on record as “no effects”. Moreover, the “effect on extracellular Aβ42 level/production” value in the data set with extracellular Aβ42 (18 h) is “no effects”.

`CC[C@H](CO)Nc1nc(NCc2ccccc2)c2ncn(C(C)C)c2n1` [roscovitine, (R)-Roscovitine]: in the data set on extracellular Aβ42 (18 h), the “effect on extracellular Aβ42 level/production” value was “little effect”.

Regarding `C[C@H](N[C@@H](CCc1ccccc1)C(=O)O)C(=O)N1Cc2ccccc2C[C@H]1C(=O)O` [quinaprilat], the “effect on extracellular Aβ40 level/production” value in the data set on extracellular Aβ40 (18 h) was “no effects”. Further, the “effect on extracellular Aβ38 level” value in the data set with extracellular Aβ38 (18 h) is listed as “no effects”. Besides, the “effect on extracellular Aβ42 level/production” value in the data set with extracellular Aβ42 (18 h) is on record as “no effects”.

In the case of `[Ca+2]` [calcium], in [1], the “ultrastructure of isolated mitochondria (swelling, cristae remodeling)” value is “strong swelling”.

Take `CO[C@H]1C[C@@H]2CC[C@@H](C)[C@@](O)(O2)C(=O)C(=O)N2CCCC[C@H]2C(=O)O[C@H]([C@H](C)C[C@@H]2CC[C@@H](O)[C@H](OC)C2)CC(=O)[C@H](C)/C=C(\C)[C@@H](O)[C@@H](OC)C(=O)[C@H](C)C[C@H](C)/C=C/C=C/C=C/1C` [rapamycin]: the “autophagy, LC3 foci, compound alone” value in the data set on N2a-AβPP695 cells [2] is recorded as “accumulation of LC3 foci”. In the data set with extracellular Aβ42, the “effect on Aftin-5 induced extracellular Aβ42 production” value is “did not prevent”.

With `C[C@H](NC(=O)Cc1cc(F)cc(F)c1)C(=O)NC(C(=O)OC(C)(C)C)c1ccccc1` (some centres unmarked) [DAPT], the “effect on levels of intracellular amyloids” value in data set [3] (N2a-AβPP695, 1 μM compound in presence of 100 μM Aftin-5, 18 h) was “but not that of intracellular amyloids”. For the same compound, in the data set with extracellular Aβ40, the “effect on extracellular Aβ40 in Aftin-5 treated cells” value was “down-regulated” and the IC50 is 0.062 µM. The “effect on extracellular Aβ38 / Aftin-5 induced Aβ38 down-regulation” value with extracellular Aβ38 (N2a-AβPP695, compound together with 100 μM Aftin-5, 18 h) was “down-regulated”. Also, the concentration for half-maximal inhibition (IC50) in the data set on extracellular Aβ38 amounted to 0.112 µM. Moreover, the “effect on Aftin-5 induced extracellular Aβ42 production” value in the data set with extracellular Aβ42 is “down-regulated”.

With `Cn1cnc(N)c2ncnc1-2` [3-methyladenine], the “effect on Aftin-5 induced extracellular Aβ42 production” value with extracellular Aβ42 was “did not interfere”.

With `CC(C)C[C@H](NP(=O)(O)O[C@@H]1O[C@@H](C)[C@H](O)[C@@H](O)[C@H]1O)C(=O)N[C@@H](Cc1c[nH]c2ccccc12)C(=O)O` [phosphoramidon], the “effect on extracellular Aβ40 level/production” value with extracellular Aβ40 (18 h) is given as “no effects”. The “effect on extracellular Aβ38 level” value in the data set with extracellular Aβ38 (18 h) is “no effects”. In addition, the “effect on extracellular Aβ42 level/production” value in the data set on extracellular Aβ42 (18 h) was “no effects”.

As for `C[C@H](c1ccc(F)cc1CCCC(=O)O)N(c1cc(F)ccc1F)S(=O)(=O)c1ccc(Cl)cc1` [BMS 299897], the half-inhibitory concentration (IC50) in the data set with extracellular Aβ40 came out at 0.056 µM; with extracellular Aβ38 it was 0.088 µM.

For the compound `CN(C)c1ncnc2nc[nH]c12` [Aftin N6DA, N6-dimethylaminopurine], the “effect on extracellular Aβ42 level/production” value in the data set on extracellular Aβ42 (18 h) was “inactive”.

Regarding β-secretase inhibitor IV, in the data set on extracellular Aβ40, the “effect on extracellular Aβ40 in Aftin-5 treated cells” value is recorded as “inhibited production”. The “effect on Aftin-5 induced extracellular Aβ42 production” value with extracellular Aβ42 was “inhibited production”.

For `COc1cccc2c1C(=O)c1c(O)c3c(c(O)c1C2=O)C[C@@](O)(C(=O)CO)C[C@@H]3O[C@H]1C[C@H](N)[C@H](O)[C@H](C)O1` [doxorubicin], in the data set on N2a-AβPP695 cells [4] (5 μM doxorubicin), the “ultrastructure of mitochondria within cells, positive control” value was “altered the structure of cristae and induced cell death”.

Turning to `CN(Cc1ccccc1)c1nc(N)nc2[nH]cnc12` [compound (2)], the “effect on rapamycin-induced autophagy” value in the data set on N2a-AβPP695 cells [2] is “Neither Aftin-5 nor its inactive analog compound (2) impaired rapamycin-induced autophagy”. Also, the “effect on extracellular Aβ42 level/production” value in the data set with extracellular Aβ42 (18 h) is “inactive”.

For `CC[C@H](CO)Nc1nc(N(C)c2ccccc2)c2ncn(C(C)C)c2n1` [Aftin-5], in data set [3] (N2a-AβPP695, 100 μM Aftin-5, 18 h), the “effect on levels of intracellular Aβ38, Aβ40, and Aβ42” value was “did not modify”. Besides, the “maximum increase of Aβ40 level” value with extracellular Aβ40 (setting [8]) turned out to be 40%. Further, the 50% inhibitory concentration (IC50) in the data set on N2a-AβPP695 is 150 µM; in the data set on HT22, 194 µM; in the data set with SH-SY5Y it was 180 µM; in the data set with N2a, 178 µM. The “cytotoxic effects on cells” value in the data set on N2a-AβPP695 (up to 100 μM, or longest exposure 6 days, data not shown) was “did not show any cytotoxic effects; also recorded: little cell toxicity”. In addition, the “interaction with kinases (KinomeScan)” value in [5] was “no interaction with any of the kinases”. For the same compound, the “ultrastructure of mitochondria within cells, 6 h” value in the data set with N2a-AβPP695 cells [4] (100 μM, 6 h) was “little detectable effects”. Also, the “ultrastructure of mitochondria within cells, 24 h” value in the data set on N2a-AβPP695 cells [4] (100 μM, 24 h, reversible upon washing) is on record as “partial mitochondrial swelling without disruption of cristae”. Also, the “mitochondrial parameters at the cellular level, control vs treated cells” value with N2a-AβPP695 cells [6] is “essentially undistinguishable”. Further, the global respiration functions result in the data set on N2a-AβPP695 cells [6] (24 h) is given as “slight inhibition”. For the same compound, in the data set “Animal toxicity”, the animal toxicity entry is on record as “little”. Further, the “decrease of Aβ38 level” value with extracellular Aβ38 (setting [8]) is listed as over 70%. Besides, the “effect on rapamycin-induced autophagy” value with N2a-AβPP695 cells [2] was “Neither Aftin-5 nor its inactive analog compound (2) impaired rapamycin-induced autophagy”. The “time after addition at which Aβ42 production reached a plateau” value in the data set on extracellular Aβ42 (N2a-AβPP695, 100 μM Aftin-5) is given as “about 12 h”. In addition, in the data set on extracellular Aβ42 (18 h), the “effect on extracellular Aβ42 level/production” value is reported as “linear up to the highest dose tested”. In the data set on extracellular Aβ42 (setting [8]), the “increase of Aβ42 production (up to)” value is given as over 900%. Moreover, the “ultrastructure of isolated mitochondria (swelling, cristae remodeling)” value in data set [1] is given as “did not induce any swelling or cristae remodeling”.

For `CCC(CO)Nc1nc(N(C)Cc2ccccc2)c2ncn(C(C)C)c2n1` (centres unmarked) [Aftin-4, N^6-methyl-roscovitine], the “interaction with kinases (KinomeScan)” value in data set [7] was “no significant interaction”. Moreover, the concentration for half-maximal inhibition (IC50) was found to be 90 µM in the data set with N2a-AβPP695, 74 µM with HT22, 106 µM in the data set on SH-SY5Y and 100 µM in the data set with N2a. For the same compound, the “effect on extracellular Aβ42 level/production” value in the data set with extracellular Aβ42 (18 h) is listed as “bell-shaped”.

As for `O=C(O)CNC(=O)C(CS)Cc1ccccc1` (centres unmarked) [thiorphan], in the data set with extracellular Aβ40 (18 h), the “effect on extracellular Aβ40 level/production” value is reported as “no effects”. Moreover, the “effect on extracellular Aβ38 level” value with extracellular Aβ38 (18 h) is “no effects”. Besides, in the data set on extracellular Aβ42 (18 h), the “effect on extracellular Aβ42 level/production” value is on record as “no effects”.

Broadly, the IC50 is the concentration needed to halve the response being measured.

These data come from article PMC5039020 (Journal of Alzheimer's disease : JAD, 2013).
